A short description of data set [1]: Cytotoxicity against rat L6 cells after 72 hrs by Alamar blue resazurin assay. The settings on record: read-out: TD50. It is filed as cell-based. On the technique in general: Resazurin is reduced to fluorescent resorufin, in cell work by metabolically active cells.
For data set [2], the system named is Plasmodium falciparum. Kind of data set: Antimalarial activity against chloroquine-sensitive Plasmodium falciparum NF54 in type O+ human erythrocytes after 48 hrs as reduced [3H]hypoxanthine uptake. Format: functional, organism-based. The method, boiled down: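 NF54 parasites grown in 2.4% O+ human erythrocyte suspension in RPMI 1640 with 25 mM HEPES, 27 mM NaHCO3, 10% heat-inactivated O+ human serum, under 3% O2/4% CO2/93% N2. Compounds serially diluted in 0.2% DMSO medium, incubated with culture 48 h, then 0.6 μCi [3H]hypoxanthine added for 20 h. Harvested on glass filters, scintillation counted. IC50 from dose-response curves.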

Data set [3] deals with Plasmepsin II (Plasmodium falciparum, UniProt P46925). Kind of data set: Inhibition of Plasmodium falciparum plasmepsin-2. The method, boiled down: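 Plm II (400 nM) hydrolysis of chromogenic substrate H-Ala-Leu-Glu-Arg-Thr-Phe-Phe(p-NO2)-Ser-Phe-Pro-Thr-OH (163 μM) in 10 mM sodium formate pH 4.0, 2% DMSO, 25 °C, with increasing inhibitor. Rates fitted to tight-binding competitive inhibition equations for Ki.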

In data set [4] the target is Protease (Human immunodeficiency virus 1) (UniProt Q9YQ12). Kind of data set: Inhibition of recombinant HIV1 protease at 50 nM. The method, boiled down: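 Recombinant HIV-1 PR (2 μg/mL stock) was mixed with inhibitor (500 nM solution in DMSO) in MES–NaOH pH 5.5 buffer containing DTT, EDTA and 1 M NaCl. The reaction was started with substrate H-Lys-Ala-Arg-Val-Tyr-Phe(p-NO₂)-Glu-Ala-Nle-NH₂ (1.0 mM solution) and run 15 min at 37 °C, then stopped with 1M HCl. The cleaved N-terminal fragment was quantified by reversed-phase C18 HPLC.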

By EC50 is commonly meant the concentration needed to bring the measured effect to its halfway point. A lower EC50 goes with a more potent agent. For orientation: Ki means a dissociation constant, usually derived from enzyme kinetics or from competition with a known ligand. The low end stands for higher affinity, the high end for lower affinity. Broadly, the inhibition is the drop in the measured response relative to a control, in per cent.

Sequence of Plasmepsin II (P46925 whole entry): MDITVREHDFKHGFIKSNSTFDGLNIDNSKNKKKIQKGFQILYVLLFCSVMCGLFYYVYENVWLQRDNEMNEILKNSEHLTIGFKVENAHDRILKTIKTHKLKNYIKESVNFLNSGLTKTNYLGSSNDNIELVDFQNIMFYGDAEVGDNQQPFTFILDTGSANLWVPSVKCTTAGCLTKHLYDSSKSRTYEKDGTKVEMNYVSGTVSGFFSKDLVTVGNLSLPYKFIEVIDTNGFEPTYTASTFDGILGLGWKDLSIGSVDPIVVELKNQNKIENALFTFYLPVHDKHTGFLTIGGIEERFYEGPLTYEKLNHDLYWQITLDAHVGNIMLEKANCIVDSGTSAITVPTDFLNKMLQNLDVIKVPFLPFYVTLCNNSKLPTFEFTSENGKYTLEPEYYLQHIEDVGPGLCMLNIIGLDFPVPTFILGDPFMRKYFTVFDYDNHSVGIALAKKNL
Sequence of Protease (Human immunodeficiency virus 1) (Q9YQ12 as listed by the source): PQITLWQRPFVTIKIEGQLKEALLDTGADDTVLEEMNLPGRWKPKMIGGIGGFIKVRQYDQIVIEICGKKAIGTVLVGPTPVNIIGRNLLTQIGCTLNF

Consider `CNc1cc(C)c(OCC(=O)N[C@@H](Cc2ccccc2)[C@H](O)C(=O)N2CSC(C)(C)[C@H]2C(=O)N[C@H]2c3ccccc3C[C@H]2O)c(C)c1`, for which, in data set [1], the CC50 at 72 h is above 120000 nM. In addition, in data set [2], the response was half-maximal at 450 nM (EC50). This compound returned a Ki in data set [3] of 25 nM. For the same compound, the inhibition in data set [4] is 91%.
Take `COc1cccc(OCC(=O)N[C@@H](Cc2ccccc2)[C@H](O)C(=O)N2CSC(C)(C)[C@H]2C(=O)N[C@H]2c3ccccc3C[C@H]2O)c1`: the EC50 in data set [2] is above 8000 nM. This compound also showed a Ki in data set [3] of 4 nM. Also, in data set [4], the inhibition is 10%.
Consider `CC1(C)SCN(C(=O)[C@@H](O)[C@H](Cc2ccccc2)NC(=O)COc2cccc([N+](=O)[O-])c2)[C@@H]1C(=O)N[C@H]1c2ccccc2C[C@H]1O`, for which the CC50 at 72 h in data set [1] was 58000 nM. In data set [2], this compound yielded a concentration giving a half-maximal response (EC50) of 2800 nM. The inhibition constant (Ki) in data set [3] turned out to be 38 nM. In addition, in data set [4], the inhibition amounted to 12%.
Take `CCNc1cc(C)c(OCC(=O)N[C@@H](Cc2ccccc2)[C@H](O)C(=O)N2CSC(C)(C)[C@H]2C(=O)N[C@H]2c3ccccc3C[C@H]2O)c(C)c1`: the CC50 at 72 h in data set [1] was found to be 64000 nM. Besides, the concentration giving a half-maximal response (EC50) in data set [2] stood at 720 nM. The same compound gave a Ki in data set [3] of 7 nM. Further, in data set [4], the inhibition was 84%.
The compound `CC1(C)SCN(C(=O)[C@@H](O)[C@H](Cc2ccccc2)NC(=O)COc2ccc(O)cc2)[C@@H]1C(=O)N[C@H]1c2ccccc2C[C@H]1O` had an EC50 in data set [2] above 8000 nM. Moreover, the inhibition constant (Ki) in data set [3] worked out at 10 nM. The inhibition in data set [4] was determined as 31%.
In the case of `Cc1ccccc1OCC(=O)N[C@@H](Cc1ccccc1)[C@H](O)C(=O)N1CSC(C)(C)[C@H]1C(=O)N[C@H]1c2ccccc2C[C@H]1O`, the affinity in data set [3], expressed as Ki, was 145 nM. Moreover, the inhibition in data set [4] stood at 72%.
`Cc1cc(N(C)C)cc(C)c1OCC(=O)N[C@@H](Cc1ccccc1)[C@H](O)C(=O)N1CSC(C)(C)[C@H]1C(=O)N[C@H]1c2ccccc2C[C@H]1O`: in data set [1], the CC50 at 72 h turned out to be 45000 nM. This compound also registered an EC50 in data set [2] of 1200 nM. The Ki in data set [3] was 21 nM. Besides, the inhibition in data set [4] is 86%.
The compound `CC1(C)SCN(C(=O)[C@@H](O)[C@H](Cc2ccccc2)NC(=O)COc2cccc(CO)c2)[C@@H]1C(=O)N[C@H]1c2ccccc2C[C@H]1O` displayed a half-maximal effective concentration (EC50) in data set [2] above 8000 nM. In addition, the inhibition constant (Ki) in data set [3] is 9 nM. In addition, in data set [4], the inhibition came out at 24%.
In data set [3], `CC1(C)SCN(C(=O)[C@@H](O)[C@H](Cc2ccccc2)NC(=O)COc2ccccc2N)[C@@H]1C(=O)N[C@H]1c2ccccc2C[C@H]1O` returned an inhibition constant (Ki) of 126 nM. Besides, the inhibition in data set [4] amounted to 62%.
In data set [2], `CC1(C)SCN(C(=O)[C@@H](O)[C@H](Cc2ccccc2)NC(=O)COc2c(Cl)cccc2Cl)[C@@H]1C(=O)N[C@H]1c2ccccc2C[C@H]1O` returned a 50% effective concentration (EC50) of 5200 nM. The compound further yielded a Ki in data set [3] of 39 nM. In addition, the inhibition in data set [4] was found to be 95%.
The like results for `Cc1cc(O)cc(C)c1OCC(=O)N[C@@H](Cc1ccccc1)[C@H](O)C(=O)N1CSC(C)(C)[C@H]1C(=O)N[C@H]1c2ccccc2C[C@H]1O` were, in that order, 3300 nM, 5 nM and 98%.
As for `Cc1cc(N)cc(C)c1OCC(=O)N[C@@H](Cc1ccccc1)[C@H](O)C(=O)N1CSC(C)(C)[C@H]1C(=O)N[C@H]1c2ccccc2C[C@H]1O`, in data set [3], the Ki was 23 nM. In data set [4], the inhibition was 96%.
As for `CC1(C)SCN(C(=O)[C@@H](O)[C@H](Cc2ccccc2)NC(=O)COc2c(F)cccc2F)[C@@H]1C(=O)N[C@H]1c2ccccc2C[C@H]1O`, in data set [1], the CC50 at 72 h is 55000 nM. In data set [2], this compound registered an EC50 of 3300 nM. The same compound gave a Ki in data set [3] of 14 nM. Moreover, the inhibition in data set [4] stood at 58%.
As for `COc1ccc(OCC(=O)N[C@@H](Cc2ccccc2)[C@H](O)C(=O)N2CSC(C)(C)[C@H]2C(=O)N[C@H]2c3ccccc3C[C@H]2O)cc1`, in data set [3], the inhibitory constant (Ki) is 479 nM. Further, the inhibition in data set [4] turned out to be 38%.
As for `Cc1ccc(OCC(=O)N[C@@H](Cc2ccccc2)[C@H](O)C(=O)N2CSC(C)(C)[C@H]2C(=O)N[C@H]2c3ccccc3C[C@H]2O)cc1`, the EC50 in data set [2] was above 8000 nM. The compound also yielded a Ki in data set [3] of 55 nM. In data set [4], the inhibition is 27%.
As for `CC1(C)SCN(C(=O)[C@@H](O)[C@H](Cc2ccccc2)NC(=O)COc2ccccc2[N+](=O)[O-])[C@@H]1C(=O)N[C@H]1c2ccccc2C[C@H]1O`, in data set [3], the Ki stood at 55 nM. Moreover, the inhibition in data set [4] was found to be 9%.
Consider `Cc1cc(NCc2cccnc2)cc(C)c1OCC(=O)N[C@@H](Cc1ccccc1)[C@H](O)C(=O)N1CSC(C)(C)[C@H]1C(=O)N[C@H]1c2ccccc2C[C@H]1O`, for which the CC50 at 72 h in data set [1] is above 120000 nM. It took 500 nM to reach a half-maximal effect in data set [2] (EC50). In data set [3], this compound had a Ki of 21 nM. Moreover, in data set [4], the inhibition was found to be 91%.
Taken in the same sequence, the figures for `CC(C)c1cccc(C(C)C)c1OCC(=O)N[C@@H](Cc1ccccc1)[C@H](O)C(=O)N1CSC(C)(C)[C@H]1C(=O)N[C@H]1c2ccccc2C[C@H]1O` were 6300 nM, 2900 nM, 23 nM and 0%.
As to `COc1cccc(OC)c1OCC(=O)N[C@@H](Cc1ccccc1)[C@H](O)C(=O)N1CSC(C)(C)[C@H]1C(=O)N[C@H]1c2ccccc2C[C@H]1O`, affinity in data set [3] was put at a Ki of 782 nM. Moreover, the inhibition in data set [4] turned out to be 54%.
The like results for `CC1(C)SCN(C(=O)[C@@H](O)[C@H](Cc2ccccc2)NC(=O)COc2ccccc2O)[C@@H]1C(=O)N[C@H]1c2ccccc2C[C@H]1O` were, in that order, 112 nM and 34%.
In data set [2], `CC1(C)SCN(C(=O)[C@@H](O)[C@H](Cc2ccccc2)NC(=O)COc2ccc(N)cc2)[C@@H]1C(=O)N[C@H]1c2ccccc2C[C@H]1O` had a 50% effective concentration (EC50) above 8000 nM. In data set [3], the Ki was 28 nM. In data set [4], the inhibition is 27%.
Regarding `Cc1cccc(C)c1OCC(=O)N[C@@H](Cc1ccccc1)[C@H](O)C(=O)N1CSC(C)(C)[C@H]1C(=O)N[C@H]1c2ccccc2C[C@H]1O`, in data set [4], the inhibition came to 98%.
As to `CC1(C)SCN(C(=O)[C@@H](O)[C@H](Cc2ccccc2)NC(=O)COc2ccc([N+](=O)[O-])cc2)[C@@H]1C(=O)N[C@H]1c2ccccc2C[C@H]1O`, in data set [1], the CC50 at 72 h turned out to be 63000 nM. In data set [2], this compound gave an EC50 of 4200 nM. Besides, affinity in data set [3] was put at a Ki of 25 nM. Moreover, the inhibition in data set [4] amounted to 53%.
For the compound `CCCCNc1cc(C)c(OCC(=O)N[C@@H](Cc2ccccc2)[C@H](O)C(=O)N2CSC(C)(C)[C@H]2C(=O)N[C@H]2c3ccccc3C[C@H]2O)c(C)c1`, in data set [1], the CC50 at 72 h amounted to 22000 nM. Further, in data set [2], the half-maximal effective concentration (EC50) came to 540 nM. This compound also came in with a Ki in data set [3] of 30 nM. Moreover, in data set [4], the inhibition stood at 85%.
For the compound `COc1ccccc1OCC(=O)N[C@@H](Cc1ccccc1)[C@H](O)C(=O)N1CSC(C)(C)[C@H]1C(=O)N[C@H]1c2ccccc2C[C@H]1O`, the inhibitory constant (Ki) in data set [3] is 153 nM. For the same compound, in data set [4], the inhibition was 27%.
Taken in the same sequence, the figures for `CC1(C)SCN(C(=O)[C@@H](O)[C@H](Cc2ccccc2)NC(=O)COc2ccccc2CO)[C@@H]1C(=O)N[C@H]1c2ccccc2C[C@H]1O` were 132 nM and 61%.
With `Cc1cc(NCc2ccncc2)cc(C)c1OCC(=O)N[C@@H](Cc1ccccc1)[C@H](O)C(=O)N1CSC(C)(C)[C@H]1C(=O)N[C@H]1c2ccccc2C[C@H]1O`, the CC50 at 72 h in data set [1] is above 120000 nM. Besides, in data set [2], the EC50 is 490 nM. The Ki in data set [3] stood at 6 nM. In addition, the inhibition in data set [4] turned out to be 91%.
Taken in the same sequence, the figures for `Cc1cc(F)cc(C)c1OCC(=O)N[C@@H](Cc1ccccc1)[C@H](O)C(=O)N1CSC(C)(C)[C@H]1C(=O)N[C@H]1c2ccccc2C[C@H]1O` were 29000 nM, 1400 nM, 19 nM and 87%.
In turn, `Cc1cccc(OCC(=O)N[C@@H](Cc2ccccc2)[C@H](O)C(=O)N2CSC(C)(C)[C@H]2C(=O)N[C@H]2c3ccccc3C[C@H]2O)c1` returned an EC50 in data set [2] above 8000 nM. This compound returned a Ki in data set [3] of 42 nM. Also, the inhibition in data set [4] was 13%.
Consider `Cc1cc(NCc2ccccn2)cc(C)c1OCC(=O)N[C@@H](Cc1ccccc1)[C@H](O)C(=O)N1CSC(C)(C)[C@H]1C(=O)N[C@H]1c2ccccc2C[C@H]1O`, for which the CC50 at 72 h in data set [1] was above 120000 nM. Moreover, the 50% effective concentration (EC50) in data set [2] is 300 nM. In data set [3], this compound returned a Ki of 10 nM. Moreover, the inhibition in data set [4] came to 91%.
The like results for `CC1(C)SCN(C(=O)[C@@H](O)[C@H](Cc2ccccc2)NC(=O)COc2ccc(CO)cc2)[C@@H]1C(=O)N[C@H]1c2ccccc2C[C@H]1O` were, in that order, above 120000 nM, 1100 nM, 10 nM and 37%.
Consider `CC1(C)SCN(C(=O)[C@@H](O)[C@H](Cc2ccccc2)NC(=O)COc2cccc(N)c2)[C@@H]1C(=O)N[C@H]1c2ccccc2C[C@H]1O`, for which, in data set [2], the EC50 was above 8000 nM. The compound also gave an inhibition constant (Ki) in data set [3] of 29 nM. For the same compound, in data set [4], the inhibition came out at 29%.
The like results for `CC1(C)SCN(C(=O)[C@@H](O)[C@H](Cc2ccccc2)NC(=O)COc2cccc(O)c2)[C@@H]1C(=O)N[C@H]1c2ccccc2C[C@H]1O` were, in that order, above 8000 nM, 10 nM and 13%.
